Measurements: ChEMBL document CHEMBL4007508, “Discovery and Pre-Clinical Characterization of Third-Generation 4-H Heteroaryldihydropyrimidine (HAP) Analogues as Hepatitis B Virus (HBV) Capsid Inhibitors” (J Med Chem, 2017)
Active and inactive are the calls of the source. The rule behind the calls is not given here.

Tests used:
Hepatitis B virus [1] = test: Antiviral activity against HBV infected in human HepG2(2.2.15) cells assessed as decrease in HBV genome replication after 5 days by qPCR method; format: functional, cell-based; conditions: HepG2 2.2.15, 120 h
Summary of the method: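 HepG2.2.15 cells (stable HBV genome, Hep G2-derived; DMEM-F12, 10% FBS, penicillin/streptomycin, 0.5 mg/mL G418) seeded 3 × 10^4/well, incubated overnight at 37 °C. Compounds serially half-log diluted in DMSO, then in medium; final DMSO 0.5%. HBV DNA extracted and quantified by qPCR.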

[2] = Cytotoxicity against HBV infected human HepDE19 cells assessed as decrease in cell viability after 5 days by CCK8 assay; format: cell-based
Summary of the method: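 Tetracycline-inducible HBV HepDE19 cells seeded 5 × 10^3/well and treated with compounds. After 5 days, viability read by CCK-8 (2 h, 37 °C; absorbance 450 and 630 nm).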

Hepatocyte = test: Induction of CYP3A4 mRNA expression in human primary hepatocyte after 24 hrs by real-time PCR relative to rifampicin; format: ADME, cell-based; parameters: concentration or dose not given beside the values; conditions: hepatocytes
Summary of the method: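 CYP3A4 mRNA levels measured in primary human hepatocytes and expressed relative to the positive control rifampicin at 10 μM.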

[3] = Solubility of compound in phosphate buffer at pH 6.5 after one night incubation by HPLC-UV method; format: physicochemical
[4] = Oral bioavailability in mouse at 3 mg/kg, by LC-MS/MS analysis; format: ADME, organism-based; conditions: in vivo
Summary of the method: (§1)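 Single-dose mouse PK following standard procedures: IV 1 mg/kg and PO 3 mg/kg. Plasma CL, Vss, IV t1/2, PO Cmax, AUC(0−∞) in plasma (IV and PO) and liver (PO), and oral bioavailability F derived. Liver/plasma ratio uses the PO AUC(0−∞) values.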

[5] = Selectivity index, ratio of CC50 for HBV infected human HepDE19 cells to EC50 for HBV infected in human HepG2(2.2.15) cells
Summary of the method: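 Selectivity index calculated as CC50 (HepDE19, CCK-8 viability after 5 days) divided by EC50 (HBV DNA reduction in HepG2.2.15 cells, qPCR).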

[6] = AUC (0 to infinity) in mouse at 1 mg/kg, iv by LC-MS/MS analysis; format: ADME, organism-based; parameters: dose 1 mg/kg, time infinity, route intravenous; conditions: in vivo; summary of the method: as §1
[7] = Acid ionization constant, pKa of the compound; format: physicochemical
[8] = Apparent partition coefficient, log D of the compound at pH 7.4; format: physicochemical; conditions: octanol/water
[9] = Fraction unbound in mouse plasma at 1000 nM after 5 hrs by LC-MS/MS analysis; format: ADME, cell-free
[10] = Plasma clearance in mouse at 1 mg/kg, iv by LC-MS/MS analysis; format: ADME, organism-based; summary of the method: as §1
[11] = Permeability of the compound at 150 uM after 18 hrs by PAMPA; format: physicochemical; conditions: read-out: permeability
[12] = Fraction unbound in human plasma at 1000 nM after 5 hrs by LC-MS/MS analysis; format: ADME, cell-free
[13] = Half life in mouse at 1 mg/kg, iv by LC-MS/MS analysis; format: ADME, organism-based; conditions: in vivo; summary of the method: as §1
[14] = Ratio of AUC (0 to infinity) in mouse liver at 3 mg/kg, po to AUC (0 to infinity) in mouse plasma at 3 mg/kg, po by LC-MS/MS analysis; format: ADME, organism-based; conditions: liver and plasma, read-out: Ratio AUC; summary of the method: as §1
[15] = Volume of distribution at steady state in mouse at 1 mg/kg, iv by LC-MS/MS analysis; format: ADME, organism-based; conditions: in vivo, read-out: Vdss; summary of the method: as §1
[16] = AUC (0 to infinity) in mouse liver at 3 mg/kg, po by LC-MS/MS analysis; format: ADME, organism-based; parameters: dose 3 mg/kg, time infinity, route oral; summary of the method: as §1
[17] = AUC (0 to infinity) in mouse plasma at 3 mg/kg, po by LC-MS/MS analysis; format: ADME, organism-based; parameters: dose 3 mg/kg, route oral, time infinity; summary of the method: as §1
[18] = Base ionization constant, pKa of the compound; format: physicochemical
[19] = Cmax in mouse at 3 mg/kg, po by LC-MS/MS analysis; format: ADME, organism-based; parameters: dose 3 mg/kg, route oral; conditions: in vivo; summary of the method: as §1
Salmonella typhimurium = test: Mutagenicity in Salmonella typhimurium by Ames test; format: toxicity; conditions: salmonella enterica subsp. enterica serovar typhimurium
Cytochrome P450 3A4 [20] = target: T1, Cytochrome P450 3A4 (Homo sapiens, UniProt P08684); test: Time dependent inhibition of CYP3A4 (unknown origin); format: ADME
T1 sequence (P08684 whole entry): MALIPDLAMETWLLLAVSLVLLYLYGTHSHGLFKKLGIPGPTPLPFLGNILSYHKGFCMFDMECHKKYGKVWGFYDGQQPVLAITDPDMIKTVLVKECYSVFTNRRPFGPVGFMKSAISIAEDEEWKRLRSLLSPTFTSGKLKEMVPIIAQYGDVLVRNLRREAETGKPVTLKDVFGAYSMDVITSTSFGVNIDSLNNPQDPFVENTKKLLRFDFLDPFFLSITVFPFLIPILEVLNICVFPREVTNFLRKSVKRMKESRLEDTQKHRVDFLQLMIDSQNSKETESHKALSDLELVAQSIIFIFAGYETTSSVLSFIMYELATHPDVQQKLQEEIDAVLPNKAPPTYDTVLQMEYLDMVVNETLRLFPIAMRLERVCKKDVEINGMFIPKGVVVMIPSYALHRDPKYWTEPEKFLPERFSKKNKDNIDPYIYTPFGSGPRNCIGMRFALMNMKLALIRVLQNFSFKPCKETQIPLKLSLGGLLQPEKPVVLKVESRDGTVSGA

Cytochrome P450 3A4 [21] = target: T1, Cytochrome P450 3A4; test: Inhibition of CYP3A4 (unknown origin); format: ADME
Summary of the method: (§2)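 CYP inhibition IC50 measured in a panel of five enzymes: CYP3A4, 2D6, 2C9, 2C19 and 1A2.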

Cytochrome P450 2C19 = Cytochrome P450 2C19 (Homo sapiens, UniProt P33261); test: Inhibition of CYP2C19 (unknown origin); format: ADME; summary of the method: as §2
Sequence of Cytochrome P450 2C19 (P33261 whole entry): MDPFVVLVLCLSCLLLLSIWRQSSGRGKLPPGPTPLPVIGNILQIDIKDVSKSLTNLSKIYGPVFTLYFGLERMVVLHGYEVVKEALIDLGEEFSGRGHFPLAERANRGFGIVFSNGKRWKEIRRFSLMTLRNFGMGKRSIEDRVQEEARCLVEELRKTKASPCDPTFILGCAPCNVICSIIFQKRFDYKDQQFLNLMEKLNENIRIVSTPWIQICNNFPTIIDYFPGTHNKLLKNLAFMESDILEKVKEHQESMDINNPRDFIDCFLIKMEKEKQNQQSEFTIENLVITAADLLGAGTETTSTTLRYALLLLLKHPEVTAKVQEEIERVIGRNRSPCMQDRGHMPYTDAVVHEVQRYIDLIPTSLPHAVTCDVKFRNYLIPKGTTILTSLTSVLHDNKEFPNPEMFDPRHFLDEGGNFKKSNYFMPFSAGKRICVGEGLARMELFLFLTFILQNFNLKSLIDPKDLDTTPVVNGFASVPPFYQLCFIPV

Cytochrome P450 2D6 = Cytochrome P450 2D6 (Homo sapiens, UniProt P10635); test: Inhibition of CYP2D6 (unknown origin); format: ADME; summary of the method: as §2
Sequence of Cytochrome P450 2D6 (P10635 whole entry): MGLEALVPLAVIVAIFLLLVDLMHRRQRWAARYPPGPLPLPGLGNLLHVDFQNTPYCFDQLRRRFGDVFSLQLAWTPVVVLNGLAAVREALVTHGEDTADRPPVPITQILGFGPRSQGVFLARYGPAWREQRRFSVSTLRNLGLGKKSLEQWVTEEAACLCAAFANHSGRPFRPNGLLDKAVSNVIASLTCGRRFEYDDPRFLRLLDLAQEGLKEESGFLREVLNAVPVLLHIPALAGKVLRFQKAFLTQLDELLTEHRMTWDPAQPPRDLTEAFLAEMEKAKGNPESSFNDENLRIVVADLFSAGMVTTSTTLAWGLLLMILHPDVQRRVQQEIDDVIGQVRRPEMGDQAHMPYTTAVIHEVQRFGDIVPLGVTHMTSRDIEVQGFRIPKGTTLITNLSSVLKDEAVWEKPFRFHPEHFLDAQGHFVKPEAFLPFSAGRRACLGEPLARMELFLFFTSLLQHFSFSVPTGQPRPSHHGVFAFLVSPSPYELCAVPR

Cytochrome P450 1A2 = target: T2, Cytochrome P450 1A2 (Homo sapiens, UniProt P05177); test: Inhibition of CYP1A2 (unknown origin); format: ADME; summary of the method: as §2
T2 sequence (P05177 whole entry): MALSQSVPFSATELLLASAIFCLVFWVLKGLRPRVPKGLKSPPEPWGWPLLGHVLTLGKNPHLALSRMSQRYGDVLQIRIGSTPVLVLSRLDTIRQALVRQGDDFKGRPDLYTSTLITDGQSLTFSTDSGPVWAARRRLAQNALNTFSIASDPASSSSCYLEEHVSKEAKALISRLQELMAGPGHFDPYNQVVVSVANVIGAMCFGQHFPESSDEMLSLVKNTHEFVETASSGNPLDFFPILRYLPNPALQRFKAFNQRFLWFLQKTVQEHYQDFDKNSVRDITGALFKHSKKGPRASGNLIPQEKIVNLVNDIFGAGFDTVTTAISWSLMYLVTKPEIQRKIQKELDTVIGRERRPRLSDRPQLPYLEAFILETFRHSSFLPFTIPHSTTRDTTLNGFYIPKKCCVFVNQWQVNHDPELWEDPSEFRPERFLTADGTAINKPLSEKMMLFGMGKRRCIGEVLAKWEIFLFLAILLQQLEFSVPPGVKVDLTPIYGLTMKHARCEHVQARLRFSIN

Cytochrome P450 2C9 = Cytochrome P450 2C9 (Homo sapiens, UniProt P11712); test: Inhibition of CYP2C9 (unknown origin); format: ADME; summary of the method: as §2
Sequence of Cytochrome P450 2C9 (P11712 whole entry): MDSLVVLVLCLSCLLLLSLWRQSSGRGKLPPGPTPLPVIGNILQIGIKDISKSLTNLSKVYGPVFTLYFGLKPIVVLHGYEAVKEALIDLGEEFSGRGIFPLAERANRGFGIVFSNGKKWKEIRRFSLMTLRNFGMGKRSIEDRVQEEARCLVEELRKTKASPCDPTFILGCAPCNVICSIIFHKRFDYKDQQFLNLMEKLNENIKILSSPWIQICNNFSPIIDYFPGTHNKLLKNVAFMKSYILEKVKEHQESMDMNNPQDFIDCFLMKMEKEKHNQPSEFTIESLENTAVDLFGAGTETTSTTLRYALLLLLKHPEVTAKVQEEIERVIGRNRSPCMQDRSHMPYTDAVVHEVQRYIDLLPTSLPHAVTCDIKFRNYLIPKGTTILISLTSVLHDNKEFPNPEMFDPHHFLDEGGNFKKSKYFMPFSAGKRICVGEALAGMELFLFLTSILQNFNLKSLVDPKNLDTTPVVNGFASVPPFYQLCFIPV

[22] = target: Voltage-gated inwardly rectifying potassium channel KCNH2 (Homo sapiens, UniProt Q12809); test: (§3) Inhibition of human ERG
Sequence of Voltage-gated inwardly rectifying potassium channel KCNH2 (Q12809 whole entry): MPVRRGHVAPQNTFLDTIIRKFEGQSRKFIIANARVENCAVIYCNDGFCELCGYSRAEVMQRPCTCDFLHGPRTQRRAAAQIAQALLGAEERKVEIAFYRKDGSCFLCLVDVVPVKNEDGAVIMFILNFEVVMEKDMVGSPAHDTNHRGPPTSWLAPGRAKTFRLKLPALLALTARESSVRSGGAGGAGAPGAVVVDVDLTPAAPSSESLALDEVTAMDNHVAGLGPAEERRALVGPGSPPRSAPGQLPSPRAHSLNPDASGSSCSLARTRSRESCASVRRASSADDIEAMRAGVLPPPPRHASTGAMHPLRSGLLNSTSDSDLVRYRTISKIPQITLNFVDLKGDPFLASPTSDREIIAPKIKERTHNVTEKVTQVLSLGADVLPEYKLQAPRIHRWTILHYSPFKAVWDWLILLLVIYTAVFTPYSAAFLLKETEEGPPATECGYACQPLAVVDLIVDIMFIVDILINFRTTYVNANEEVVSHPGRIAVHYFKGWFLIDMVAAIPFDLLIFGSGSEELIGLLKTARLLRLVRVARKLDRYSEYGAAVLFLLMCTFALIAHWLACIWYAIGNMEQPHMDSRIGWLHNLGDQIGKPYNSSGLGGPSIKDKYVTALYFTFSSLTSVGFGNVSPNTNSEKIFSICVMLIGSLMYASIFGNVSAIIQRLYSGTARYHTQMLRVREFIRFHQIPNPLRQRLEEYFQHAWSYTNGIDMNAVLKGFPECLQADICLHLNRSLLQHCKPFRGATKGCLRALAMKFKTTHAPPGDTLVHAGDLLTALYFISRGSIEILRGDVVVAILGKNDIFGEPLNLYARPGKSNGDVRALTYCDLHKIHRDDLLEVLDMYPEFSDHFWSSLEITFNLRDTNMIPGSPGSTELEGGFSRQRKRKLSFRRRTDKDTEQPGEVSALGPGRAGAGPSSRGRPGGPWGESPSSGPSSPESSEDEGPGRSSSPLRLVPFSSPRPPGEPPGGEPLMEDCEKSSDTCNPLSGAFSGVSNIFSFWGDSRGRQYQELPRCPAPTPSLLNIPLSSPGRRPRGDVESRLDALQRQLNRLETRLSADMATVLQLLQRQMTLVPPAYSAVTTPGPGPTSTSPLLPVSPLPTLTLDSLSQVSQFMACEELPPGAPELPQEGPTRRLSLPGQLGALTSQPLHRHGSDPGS

hERG (KCNH2) = hERG (KCNH2) (Homo sapiens, UniProt Q12809); test: as §3
Sequence of hERG (KCNH2) (Q12809 whole entry): as above

[23] = Glutathione reactivity assessed as adduct formation of the compound
Hepatitis B virus [24] = test: Antiviral activity against HBV infected in hydrodynamic injection BALB/c mouse model assessed as reduction of viral DNA copy numbers in liver at 3 to 12.5 mg/kg, po bid after 5 days by real-time PCR method; format: functional, organism-based
Summary of the method: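 Female BALB/c mice hydrodynamically injected via tail vein with replication-competent HBV DNA plasmid. From 20 h post-injection, dosed orally for 5 days: 3 or 12.5 mg/kg twice daily, with vehicle and entecavir 0.1 mg/kg once daily as controls. Liver HBV DNA copies measured by real-time qPCR; six mice per group, SEM.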

Compound | EC50 (Hepatitis B virus [1]) [µM] | CC50 at 120 h [2] [µM] | Activity (Hepatocyte) [%] | solubility [3] [µg/mL] | Ratio CC50/EC50 [5] | pKa [7] | logD [8] | fraction unbound at 5 h, 1 µM [9] | Papp at 18 h, 150 µM [11] [×10⁻⁶ cm/s] | fraction unbound at 5 h, 1 µM [12] | half-life [13] [h] | Kp [14] | Vd [15] [L/kg] | AUC(0-inf) [16] [ng·h/mL] | AUC(0-inf) [17] [ng·h/mL] | pKa [18] | Cmax [19] [ng/mL] | also measured
CCOC(=O)C1=C(CN2CCOC[C@H]2C(=O)O)NC(c2nccs2)=N[C@H]1c1ccc(F)cc1Cl | 0.002 | > 100 | 183 |  |  |  |  |  |  |  |  |  |  |  |  |  |  | 
COC(=O)C1=C(CN2CCO[C@H](C)[C@H]2C(=O)O)NC(c2nccs2)=N[C@H]1c1ccc(F)cc1Cl | 0.007 | > 100 | 81 | > 667 |  |  |  |  |  |  |  |  |  |  |  |  |  | 
CCOC(=O)C1=C(CN2CCOC[C@H]2C(=O)O)NC(c2nccs2)=N[C@H]1c1cccc(F)c1Cl | 0.0008 | > 100 | 144 | > 679 | 125000 | 1.8 | 0.42 | 0.022 | 3.3 | 0.02 | 3 | 3.2 | 4.1 | 2000 | 624 | 5.7 | 783 | bioavailability [4]: 82%; AUC(0-inf) [6]: 253 ng·h/mL; clearance [10]: 66 mL/min/kg
COC(=O)C1=C(CN2CCOC[C@H]2C(=O)O)N=C(c2nccs2)N[C@H]1c1ccc(F)cc1Cl |  | > 100 | 111 | > 666 |  | 1.8 | 0.06 | 0.074 | 1.4 | 0.057 | 1.5 | 12.3 | 2.5 | 11800 | 962 | 5.8 | 413 | Activity (Salmonella typhimurium): Non-Toxic; TDI (Cytochrome P450 3A4 [20]): Not Active; IC50 (Cytochrome P450 3A4 [21]): > 50 µM; IC50 (Cytochrome P450 2C19): > 50 µM; IC50 (Cytochrome P450 2D6): > 50 µM; IC50 (Cytochrome P450 1A2): > 50 µM; IC50 (Cytochrome P450 2C9): > 50 µM; inhibition (INH) [22]: Not Active; IC20 (hERG (KCNH2)): > 10 µM
COC(=O)C1=C(CN2CCOC[C@H]2C(=O)O)NC(c2nccs2)=N[C@H]1c1ccc(F)cc1Cl |  |  |  |  |  |  |  |  |  |  |  |  |  |  |  |  |  | Stability [23]: Stable; Activity (Hepatitis B virus [24]): Active
COC(=O)C1=C(CN2CCOC[C@H]2C(=O)O)NC(c2nccs2)=N[C@H]1c1ccc(F)c(F)c1C | 0.002 | > 100 | 56 | > 604 | >50000 | < 2.5 | 0.44 | 0.062 | 2.7 | 0.054 | 1.4 | 27 | 1.9 | 9210 | 344 | 5.7 | 283 | bioavailability [4]: 30%; AUC(0-inf) [6]: 379 ng·h/mL; clearance [10]: 44 mL/min/kg
COC(=O)C1=C(CN2CCOC[C@H]2C(=O)O)NC(c2nc(C(F)(F)F)cs2)=N[C@H]1c1ccc(F)cc1Cl | 0.003 | > 100 | 72 |  | >33333 |  |  |  |  |  |  |  |  |  |  |  |  | 
